Source: ChEMBL document CHEMBL1275592, “AmpN-AmpG operon is essential for expression of L1 and L2 beta-lactamases in Stenotrophomonas maltophilia” (2010)
Converted amounts (≈) assume the structure as drawn.

Experiments:
Type in all cases: functional
[1] = system: Stenotrophomonas maltophilia; experiment: Antimicrobial activity against Stenotrophomonas maltophilia KJN2 harboring pRK415 plasmid and ampN with xylE-Gmomega cassette insertion by agar dilution method
In short: (§1)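 MICs were determined in triplicate by standard 2-fold serial agar dilution, following CLSI guidelines.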

[2] = system: Stenotrophomonas maltophilia; experiment: Antimicrobial activity against ampN deficient Stenotrophomonas maltophilia KJ by agar dilution method; in short: as §1
[3] = system: Stenotrophomonas maltophilia; experiment: Antimicrobial activity against Stenotrophomonas maltophilia KJG harboring ampG with xylE-Gmomega cassette insertion by agar dilution method; in short: as §1
[4] = system: Stenotrophomonas maltophilia; experiment: Antimicrobial activity against Stenotrophomonas maltophilia KJN2 harboring ampN with xylE-Gmomega cassette insertion by agar dilution method; in short: as §1
[5] = system: Stenotrophomonas maltophilia; experiment: Antimicrobial activity against Stenotrophomonas maltophilia KJ harboring pRK415 plasmid by agar dilution method; in short: as §1
[6] = system: Stenotrophomonas maltophilia; experiment: Antimicrobial activity against ampN deficient Stenotrophomonas maltophilia KJ harboring ampG with xylE-Gmomega cassette insertion by agar dilution method; in short: as §1
[7] = system: Stenotrophomonas maltophilia; experiment: Antimicrobial activity against Stenotrophomonas maltophilia KJ harboring pRK-NG plasmid by agar dilution method; in short: as §1
[8] = system: Stenotrophomonas maltophilia; experiment: Antimicrobial activity against Stenotrophomonas maltophilia KJN2 harboring pRK-NG plasmid and ampN with xylE-Gmomega cassette insertion by agar dilution method; in short: as §1
[9] = system: Stenotrophomonas maltophilia; experiment: Antimicrobial activity against Stenotrophomonas maltophilia KJN2 harboring pRK-EcG plasmid and ampN with xylE-Gmomega cassette insertion by agar dilution method; in short: as §1
[10] = system: Stenotrophomonas maltophilia; experiment: Antimicrobial activity against Stenotrophomonas maltophilia KJN2 harboring pRK-G plasmid and ampN with xylE-Gmomega cassette insertion by agar dilution method; in short: as §1
[11] = system: Stenotrophomonas maltophilia; experiment: Antimicrobial activity against Stenotrophomonas maltophilia KJN1 harboring ampN with xylE-Gmomega cassette insertion by agar dilution method; in short: as §1
[12] = system: Stenotrophomonas maltophilia; experiment: Antimicrobial activity against Stenotrophomonas maltophilia KJ by agar dilution method; in short: as §1
[13] = system: Stenotrophomonas maltophilia; experiment: Antimicrobial activity against Stenotrophomonas maltophilia KJN2 harboring pRK-NG plasmid and ampN with xylE-Gmomega cassette insertion by Etest
In short: (§2)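 Imipenem and meropenem MICs were read from Etest strips, following the manufacturer's instructions.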

[14] = system: Stenotrophomonas maltophilia; experiment: Antimicrobial activity against ampN deficient Stenotrophomonas maltophilia KJ by Etest; in short: as §2
[15] = system: Stenotrophomonas maltophilia; experiment: Antimicrobial activity against Stenotrophomonas maltophilia KJN2 harboring pRK415 plasmid and ampN with xylE-Gmomega cassette insertion by Etest; in short: as §2
[16] = system: Stenotrophomonas maltophilia; experiment: Antimicrobial activity against Stenotrophomonas maltophilia KJN2 harboring ampN with xylE-Gmomega cassette insertion by Etest; in short: as §2
[17] = system: Stenotrophomonas maltophilia; experiment: Antimicrobial activity against Stenotrophomonas maltophilia KJG harboring ampG with xylE-Gmomega cassette insertion by Etest; in short: as §2
[18] = system: Stenotrophomonas maltophilia; experiment: Antimicrobial activity against Stenotrophomonas maltophilia KJN2 harboring pRK-EcG plasmid and ampN with xylE-Gmomega cassette insertion by Etest; in short: as §2
[19] = system: Stenotrophomonas maltophilia; experiment: Antimicrobial activity against Stenotrophomonas maltophilia KJN2 harboring pRK-G plasmid and ampN with xylE-Gmomega cassette insertion by Etest; in short: as §2
[20] = system: Stenotrophomonas maltophilia; experiment: Antimicrobial activity against Stenotrophomonas maltophilia KJ by Etest; in short: as §2
[21] = system: Stenotrophomonas maltophilia; experiment: Antimicrobial activity against ampN deficient Stenotrophomonas maltophilia KJ harboring ampG with xylE-Gmomega cassette insertion by Etest; in short: as §2
[22] = system: Stenotrophomonas maltophilia; experiment: Antimicrobial activity against Stenotrophomonas maltophilia KJN1 harboring ampN with xylE-Gmomega cassette insertion by Etest; in short: as §2

SMILES | MIC [1] [mg/L] | MIC [2] [mg/L] | MIC [3] [mg/L] | MIC [4] [mg/L] | MIC [5] [mg/L] | MIC [6] [mg/L] | MIC [7] [mg/L] | MIC [8] [mg/L] | MIC [9] [mg/L] | MIC [10] [mg/L] | MIC [11] [mg/L] | MIC [12] [mg/L] | further results
C[C@H]1[C@H](NC(=O)/C(=N\OC(C)(C)C(=O)O)c2csc(N)n2)C(=O)N1S(=O)(=O)O [AZTREONAM] | 16 (≈ 36.7 µM) | 32 (≈ 73.5 µM) | 16 (≈ 36.7 µM) | 16 (≈ 36.7 µM) | > 1020 | 16 (≈ 36.7 µM) | > 1020 | > 1020 | > 1020 | 32 (≈ 73.5 µM) | 32 (≈ 73.5 µM) | > 1020 | –
C[C@@H](O)[C@H]1C(=O)N2C(C(=O)O)=C(SCCNC=N)C[C@H]12 [IMIPENEM ANHYDROUS] | – | – | – | – | – | – | – | – | – | – | – | – | MIC [13]: > 32 mg/L; MIC [14]: 4 mg/L (≈ 13.4 µM); MIC [15]: 1.5 mg/L (≈ 5.01 µM); MIC [16]: 2 mg/L (≈ 6.68 µM); MIC [17]: 2 mg/L (≈ 6.68 µM); MIC [18]: > 32 mg/L; MIC [19]: 3 mg/L (≈ 10 µM); MIC [20]: > 32 mg/L; MIC [21]: 2 mg/L (≈ 6.68 µM); MIC [22]: 4 mg/L (≈ 13.4 µM)
CC1(C)S[C@@H]2[C@H](NC(=O)C(C(=O)O)c3ccccc3)C(=O)N2[C@H]1C(=O)O (stereo partly specified) [CARBENICILLIN] | 4 (≈ 10.6 µM) | 4 (≈ 10.6 µM) | 2 (≈ 5.29 µM) | 2 (≈ 5.29 µM) | 1020 (≈ 2710 µM) | 2 (≈ 5.29 µM) | 1020 (≈ 2710 µM) | 1020 (≈ 2710 µM) | 512 (≈ 1350 µM) | 4 (≈ 10.6 µM) | 8 (≈ 21.1 µM) | 1020 (≈ 2710 µM) | –
CCN1CCN(C(=O)N[C@@H](C(=O)N[C@@H]2C(=O)N3[C@@H]2SC(C)(C)[C@@H]3C(=O)O)c2ccccc2)C(=O)C1=O [PIPERACILLIN] | 16 (≈ 30.9 µM) | 32 (≈ 61.8 µM) | 32 (≈ 61.8 µM) | 16 (≈ 30.9 µM) | 1020 (≈ 1980 µM) | 16 (≈ 30.9 µM) | 1020 (≈ 1980 µM) | 1020 (≈ 1980 µM) | 512 (≈ 989 µM) | 32 (≈ 61.8 µM) | 32 (≈ 61.8 µM) | 1020 (≈ 1980 µM) | –
